Assay results as given in ChEMBL document CHEMBL3992510, “Urea Derivatives of 2-Aryl-benzothiazol-5-amines: A New Class of Potential Drugs for Human African Trypanosomiasis” (J Med Chem, 2017).

Columns and labels:
[1] = test system: Trypanosoma brucei brucei; test: Antitrypanosomal activity against Trypanosoma brucei brucei BF427 assessed as growth inhibition measured after 48 hrs by Alamar blue assay; type: functional; conditions: BF427, 48 h
Summary of the method: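 Bloodstream-form parasites in HMI-9 medium are exposed to serial compound dilutions in triplicate. Viability is read with Alamar Blue at 48 h. EC50 and EC90 come from nonlinear regression. Pentamidine isethionate is the control.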

[2] = Drug level in mouse brain at 5 mg/kg, ip administered as single dose measured at 1 hr post dose by liquid chromatography/tandem mass spectrometric analysis; type: ADME, organism-based; conditions: read-out: Drug uptake
Summary of the method: (§1)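 Single ip dose of 5 mg/kg in 5% DMSO/7% Tween 80/3% EtOH in 0.9% saline, three mice per compound (six for one compound). At 1 h, plasma is separated by centrifugation and brain homogenized in acetonitrile. Both are quantified by LC-MS/MS, with brain corrected for 3% v/w blood. Brain/plasma ratio is reported as mean ± SEM.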

[3] = Drug level in mouse plasma at 5 mg/kg, ip administered as single dose measured at 1 hr post dose by liquid chromatography/tandem mass spectrometric analysis; type: ADME, organism-based; summary of the method: as §1
[4] = Selectivity index, ratio of EC50 for human HepG2 cells to EC50 for Trypanosoma brucei brucei BF427; type: toxicity; conditions: read-out: Ratio EC50
[5] = Cytotoxicity against human CRL8155 cells assessed as growth inhibition after 48 hrs by Alamar blue assay; type: cell-based; conditions: for EC50: Homo sapiens, CRL8155, 48 h; for EC90: human, crl8155, 48 h
Summary of the method: (§2)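 CRL-8155 lymphoblasts or HepG2 hepatocellular carcinoma cells are exposed 48 h to serial compound dilutions in quadruplicate. Growth is read with Alamar Blue, and 50% and 90% inhibitory concentrations come from nonlinear regression. Quinacrine is the control.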

[6] = Selectivity index, ratio of EC50 for human CRL8155 cells to EC50 for Trypanosoma brucei brucei BF427; type: toxicity; conditions: read-out: Ratio EC50
HepG2 = test: Cytotoxicity against human HepG2 cells assessed as growth inhibition after 48 hrs by Alamar blue assay; type: cell-based; conditions: for EC50: Homo sapiens, HepG2, 48 h; for EC90: human, hepg2, 48 h; summary of the method: as §2
Liver [7] = test: Half life in human liver microsomes at 1.5 uM in presence of NADPH by liquid chromatography/tandem mass spectrometric analysis; type: ADME, microsome
Liver [8] = test: Half life in mouse liver microsomes at 1.5 uM in presence of NADPH by liquid chromatography/tandem mass spectrometric analysis; type: ADME, microsome

O=C(Nc1ccc2sc(-c3ccc(F)cc3F)nc2c1)N1CCCC1
EC50 [1]: 0.929 µM | EC90 [1]: 1.48 µM

COC1CCN(C(=O)Nc2ccc3sc(-c4ccc(F)c(F)c4)nc3c2)C1 (configuration not stated)
EC50 [1]: 3.05 µM | EC90 [1]: 4.59 µM

O=C(Nc1ccc2sc(-c3ccccc3)nc2c1)N1CC=CCC1
EC50 [1]: 1.12 µM | EC90 [1]: 1.35 µM

CN(C)C1CCN(C(=O)Nc2ccc3sc(-c4ccc(F)c(F)c4)nc3c2)C1 (configuration not stated)
concentration at 1 h [2]: 3000 nM | EC50 [1]: 1.7 µM | EC90 [1]: 1.95 µM | concentration at 1 h [3]: 780 nM

O=C(Nc1ccc2sc(-c3ccccc3)nc2c1)c1cccs1
selectivity ratio [4]: > 57 | EC50 [5]: > 50 µM | EC90 [5]: > 50 µM | EC50 [1]: 0.882 µM | EC90 [1]: 2.13 µM | selectivity ratio [6]: > 57 | EC50 (HepG2): > 50 µM | EC90 (HepG2): > 50 µM

O=C(NCCc1nc(-c2cccc(F)c2)cs1)N1CCCc2ccccc21
EC50 [1]: 5.95 µM | EC90 [1]: 14 µM

O=C1CCN(C(=O)NCCc2nc(-c3cccc(F)c3)cs2)CC1
selectivity ratio [4]: > 75 | EC50 [5]: > 50 µM | EC90 [5]: > 50 µM | EC50 [1]: 0.667 µM | EC90 [1]: 0.813 µM | selectivity ratio [6]: > 75 | EC50 (HepG2): > 50 µM | EC90 (HepG2): > 50 µM

C[C@]12CC[C@H]3[C@@H](CCC4=CC(=O)CC[C@@]43C)[C@@H]1CC[C@@H]2O [TESTOSTERONE]
t1/2 (Liver [7]): 22.7 min | t1/2 (Liver [8]): 5.26 min

O=C(Nc1ccc2sc(-c3ccc(F)cc3)nc2c1)N1CCCCC1
selectivity ratio [4]: > 117 | EC50 [5]: > 50 µM | EC90 [5]: > 50 µM | EC50 [1]: 0.427 µM | EC90 [1]: 0.737 µM | selectivity ratio [6]: > 117 | EC50 (HepG2): > 50 µM | EC90 (HepG2): > 50 µM

COc1ccc2c(c1)[C@]13CCCC[C@@H]1[C@H](C2)N(C)CC3 [DEXTROMETHORPHAN]
t1/2 (Liver [7]): 39.15 min | t1/2 (Liver [8]): 7.79 min

O=C(Nc1ccc2sc(-c3ccc(F)cc3)nc2c1)c1ccccc1
EC50 [1]: 1.92 µM | EC90 [1]: 3 µM

O=C(Nc1ccc2oc(-c3ccccc3)nc2c1)c1ccccc1
EC50 [1]: > 10 µM | EC90 [1]: > 10 µM | t1/2 (Liver [7]): 60 min | t1/2 (Liver [8]): 17 min

O=C(Nc1ccc2sc(-c3cccc(F)c3)nc2c1)c1ccccc1
EC50 [1]: 1.78 µM | EC90 [1]: 3.62 µM

Cc1nc2cc(NC(=O)N3CCCC3)ccc2s1
EC50 [1]: > 20 µM | EC90 [1]: > 20 µM

O=C(Nc1ccc2sc(-c3ccccc3)nc2c1)c1cscn1
EC50 [1]: > 10 µM | EC90 [1]: > 10 µM

CN1CCN(C(=O)Nc2ccc3sc(-c4cccc(F)c4)nc3c2)CC1
EC50 [1]: 3.15 µM | EC90 [1]: 7.55 µM

O=C(Nc1ccc2oc(-c3ccccc3)nc2c1)N1CCCC1
concentration at 1 h [2]: 397 nM | EC50 [1]: 5.25 µM | EC90 [1]: > 10 µM | concentration at 1 h [3]: 270 nM

O=C(Nc1ccc2sc(-c3ccccc3)nc2c1)c1nccs1
EC50 [1]: 5.86 µM | EC90 [1]: > 10 µM

CC(C)(Cc1nc(-c2cccc(F)c2)cs1)NC(=O)c1ccccc1
EC50 [1]: > 10 µM | EC90 [1]: > 10 µM

O=C(Nc1ccc2sc(-c3ccccc3)nc2c1)c1ccsc1
EC50 [1]: 1.57 µM | EC90 [1]: 2.49 µM

N=C(N)c1ccc(OCCCCCOc2ccc(C(=N)N)cc2)cc1
selectivity ratio [4]: > 93000 | EC50 [5]: 45.4 µM | EC90 [5]: > 100 µM | EC50 [1]: 0.00105 µM | EC90 [1]: 0.00354 µM | selectivity ratio [6]: > 43200 | EC50 (HepG2): > 100 µM | EC90 (HepG2): > 100 µM

O=C(Nc1ccc2sc(-c3ccc(F)c(F)c3)nc2c1)N1CCCCC1
selectivity ratio [4]: > 224 | concentration at 1 h [2]: 1290 nM | EC50 [5]: > 50 µM | EC90 [5]: > 50 µM | EC50 [1]: 0.223 µM | EC90 [1]: 0.282 µM | selectivity ratio [6]: > 224 | concentration at 1 h [3]: 2520 nM | EC50 (HepG2): > 50 µM | EC90 (HepG2): > 50 µM

O=C(Nc1ccc2sc(-c3ccccc3)nc2c1)N1CCSC1
EC50 [1]: 1.24 µM | EC90 [1]: 2.38 µM

O=C(Nc1ccc2sc(-c3ccccc3F)nc2c1)N1CCCCC1
selectivity ratio [4]: > 53 | EC50 [5]: > 50 µM | EC90 [5]: > 50 µM | EC50 [1]: 0.935 µM | EC90 [1]: 1.14 µM | selectivity ratio [6]: > 53 | EC50 (HepG2): > 50 µM | EC90 (HepG2): > 50 µM

CC(C)(Cc1csc(-c2ccccc2)n1)NC(=O)N1CCCC1
EC50 [1]: > 10 µM | EC90 [1]: > 10 µM

C[C@@H]1CCC[C@H](C)N1C(=O)NCCc1nc(-c2cccc(F)c2)cs1
selectivity ratio [4]: > 125 | EC50 [5]: > 50 µM | EC90 [5]: > 50 µM | EC50 [1]: 0.399 µM | EC90 [1]: 0.564 µM | selectivity ratio [6]: > 125 | EC50 (HepG2): > 50 µM | EC90 (HepG2): > 50 µM
